Screens deposited in PubChem BioAssay by several laboratories.
An excerpt weighted towards active compounds, which were near 2.2% of everything screened.
PfGluPho inh: PfG6PD (Plasmodium falciparum) enzyme inhibition | PfGluPho enzyme, NADPH resazurin-diaphorase fluorescence | inhibition, % at 20 µM | 350,000 compounds, 0.78% hits;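 active = inhibition reaching at least a set limit at 20 µM in the primary screen, cut at about 59% in these data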
HKDC1 inh: inhibitors of human hexokinase HKDC1; recombinant HKDC1, G6PDH/diaphorase resazurin coupled fluorescence; AID 493160; inhibition, % at 20 µM; 340,000 compounds, 0.16% hits;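 active = inhibition above about 35% when tested at 20 µM, limit read from the data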
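Assay system: in-house recombinant HK5 (HKDC1) enzyme. Input: HKDC1 at 5 µg/mL. Medium: Tris pH 8.0 buffer with MgCl2, Tween-20, BSA, BME. Dosing: single 20 µM dose. Schedule: 90 min reaction incubation at room temperature, dark. Signal: resazurin-to-resorufin fluorescence via G6PDH and diaphorase coupling, 525/613 nm. Controls: DMSO-enzyme wells negative, buffer-substituted wells positive.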
Neddylation inh: blocks human cullin neddylation | P61081+Q13564 | TR-FRET cullin neddylation, biochemical | inhibition, % at 25 µM | 360,000 compounds, 0.58% hits; in the data active = inhibition above about 36%
Target sequence (P61081 whole entry, looked up): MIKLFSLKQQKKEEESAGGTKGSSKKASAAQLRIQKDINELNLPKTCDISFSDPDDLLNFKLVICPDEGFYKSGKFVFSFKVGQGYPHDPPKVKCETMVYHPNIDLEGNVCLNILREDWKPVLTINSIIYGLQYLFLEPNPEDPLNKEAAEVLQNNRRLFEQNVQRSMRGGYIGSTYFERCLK
Target sequence (Q13564 whole entry, looked up): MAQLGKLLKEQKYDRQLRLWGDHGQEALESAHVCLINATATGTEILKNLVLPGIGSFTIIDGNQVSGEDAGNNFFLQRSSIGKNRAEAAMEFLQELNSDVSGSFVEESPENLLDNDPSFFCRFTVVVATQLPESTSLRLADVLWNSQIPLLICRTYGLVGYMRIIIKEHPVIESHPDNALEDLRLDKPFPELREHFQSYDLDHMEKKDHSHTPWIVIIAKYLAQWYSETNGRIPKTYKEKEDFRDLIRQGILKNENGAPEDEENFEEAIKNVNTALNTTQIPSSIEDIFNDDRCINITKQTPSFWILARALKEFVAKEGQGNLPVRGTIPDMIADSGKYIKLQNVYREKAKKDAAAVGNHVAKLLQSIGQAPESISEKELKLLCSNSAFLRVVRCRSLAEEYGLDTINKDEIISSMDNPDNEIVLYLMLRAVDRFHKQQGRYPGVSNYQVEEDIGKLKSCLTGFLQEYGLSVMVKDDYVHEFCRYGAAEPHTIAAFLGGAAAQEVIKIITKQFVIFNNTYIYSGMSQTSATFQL
PfM18AAP inh: PfM18AAP enzyme inhibition; recombinant PfM18AAP, H-Glu-NHMec fluorogenic cleavage; inhibition, % at 7.35 µM; 290,000 compounds, 1.2% hits;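 active = inhibition above the campaign mean inhibition over all tested compounds plus 3 SD, cut at about 28% in these data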
PfGluPho conf: confirmation of Plasmodium falciparum G6PD inhibitors. inhibition, % at 20 µM. recombinant PfGluPho, NADPH-diaphorase-resazurin fluorescence. 2,400 compounds, 34% hits. shares compounds with PfGluPho inh;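 active = inhibition of at least 50% at 20 µM in any single replicate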
Diaph ctr 10uM: diaphorase inhibition or oxidation at 10 uM NADPH | shares compounds with PfGluPho inh | diaphorase-coupled resazurin reduction, fluorescence, NADPH 10 uM | inhibition, % at 20 µM | 820 compounds, 39% hits;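 active = average inhibition reaching 50% or more with the compound at 20 µM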;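 note: resorufin red fluorescence formed as diaphorase reduces resazurin using NADPH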
Diaph ctr 30uM: inhibits diaphorase or oxidizes, flagging false PfG6PD hits; shares compounds with PfGluPho inh; 820 compounds, 29% hits; Diaphorase/resazurin coupled assay, resorufin fluorescence, 30 uM NADPH; AID 504863; inhibition, % at 20 µM;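 active = inhibition averaging 50% or more, tested at 20 µM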
Large screens that a line does not name were inactive (follow-up assays come after a bar, where shown).

Fc1ccc(C2C3=C(Nc4ncnn42)c2ccccc2OC3c2ccncc2)cc1 (stereo not given)	PfGluPho inh 61 (not shown: Neddylation inh) | PfGluPho conf inactive
COC(=O)c1cn(CCOc2ccccc2)c2ccccc12	none
NC(=O)c1ccc(NC(=O)CNC(=O)c2sc3ccccc3c2Cl)cc1	none (no result: PfM18AAP inh)
COC(=O)NC(=S)Nc1ccc(Oc2ccc(Cl)cc2Cl)c(Cl)c1	PfGluPho inh 82 | PfGluPho conf inactive
COc1ccccc1NC(=O)N(CCCN1CCOCC1)Cc1cc2cc3c(cc2[nH]c1=O)OCO3	none (no result: PfM18AAP inh)
Cc1nc([N+](=O)[O-])c(Br)n1CC(=O)c1ccccc1	none
N#CC1(NC(=O)CN2c3cccc4cccc(c34)S2(=O)=O)CCCCC1	none (no result: PfM18AAP inh)
COCC(=O)N/N=C/c1ccc(Sc2nc3ccccc3s2)o1	PfGluPho inh 60 | PfGluPho conf inactive
CCOC(=O)Cc1cc(=O)[nH]n(-c2ccccc2)c1=O	none (no result: PfM18AAP inh)
CCNc1ccccc1CP(=O)(c1ccccc1)c1ccccc1O (stereo not given)	PfGluPho inh 81 (no result: Neddylation inh) | PfGluPho conf 87 | Diaph ctr 10uM inactive | Diaph ctr 30uM inactive
O=C(N/N=C/c1cc(Br)ccc1O)c1ccncc1	none
COc1ccc(NC(=O)n2ncc3c(C)cccc32)cc1	PfGluPho inh 69 | PfGluPho conf inactive
COc1ccccc1/C=N\NC(=O)c1c(C)nc2ccc(Cl)cn12	none | PfGluPho conf inactive
CC1CCN(CC(=O)N2CCCc3c2c(=O)oc2ccc(OCc4ccccc4)cc32)CC1	none
COC(=O)c1c(NC(=O)CCC(=O)O)sc(Cc2ccccc2)c1C	none
CCc1sc(C(=O)Nc2nc(C)cs2)cc1C	PfGluPho inh 60.8 | PfGluPho conf inactive
CN(C)S(=O)(=O)c1cccc(NC(=S)Nc2cccc3cnccc23)c1	PfGluPho inh 69 | PfGluPho conf inactive
Nc1nc(=S)c2ncn(C3CCCCC3)c2[nH]1	none (no result: PfM18AAP inh)
NC(=O)CSc1nc2cc(S(=O)(=O)N3CCOCC3)ccc2o1	none (no result: PfM18AAP inh)
CCOc1ccc(-c2ccc(SCC(=O)NCC3CCCO3)nn2)cc1 (stereo not given)	none
Cc1ccc(S(=O)(=O)Nc2nc(C)c(C(=O)N/N=C/c3ccccc3)s2)cc1	PfGluPho inh 76 | PfGluPho conf 67 | Diaph ctr 10uM 62 | Diaph ctr 30uM inactive
COc1cc(N)c2ncccc2c1Cl	PfGluPho inh 60 (no result: PfM18AAP inh) | PfGluPho conf 73 | Diaph ctr 10uM inactive | Diaph ctr 30uM inactive
COc1ccc2cc(C3=CC(=O)CCC3)ccc2c1	PfGluPho inh 79.1 (not shown: Neddylation inh, PfM18AAP inh) | PfGluPho conf inactive
CCCCS(=O)(=O)Nc1ccc(N2CCOCC2)c(S(=O)(=O)N2CCOCC2)c1	none
O=C1/C(=C/c2ccccc2O)SC(=S)N1Cc1cccnc1	PfGluPho inh 62 | PfGluPho conf inactive
N#Cc1c(SCc2c(Cl)cccc2Cl)nc(N)[nH]c1=S	none (no result: PfM18AAP inh)
N#Cc1c(N2CCCC2)nc(N)c2c(N)nc(N3CCCC3)cc12	PfGluPho inh 106.8 | PfGluPho conf inactive
N#Cc1cn(CCCOc2ccccc2)c2ccccc12	PfGluPho inh 61.0 | PfGluPho conf inactive
CCOC(=O)C1CCCN(C(=O)CCCn2nnnc2CN2CCOCC2)C1 (stereo not given)	none
Clc1ccc(-c2nc3ccc(Cl)cn3c2Cc2ccccc2)cc1	PfGluPho inh 102 (no result: HKDC1 inh, PfM18AAP inh) | PfGluPho conf inactive
COc1ccc(S(=O)(=O)Nc2cc3[nH]c(=O)oc3cc2C)cc1	none
CCCOc1ccc(/C=C/C(=O)Nc2ccc([N+](=O)[O-])cc2)cc1	none
CCCCCCSc1cc(-c2nc3ccc(C)cn3c2NCc2ccccc2)ccc1OC	none (not shown: Neddylation inh, PfM18AAP inh)
O=C(c1ccc(F)c(S(=O)(=O)N2CCOCC2)c1)N1CCN(c2ncccn2)CC1	none (no result: PfM18AAP inh)
C=C1C(=O)C=C2CN(C(=O)c3ccccc3)[C@@](Cc3ccc(F)cc3)(C(=O)OC)[C@@H]12	PfGluPho inh 71.6
COc1ccc(Nc2ccc3c(c2)=NC2(CCCCC2)[N+]=3[O-])cc1	PfGluPho inh 78 | PfGluPho conf inactive
NS(=O)(=O)c1cccnc1Nc1cccc(Cl)c1Cl	PfGluPho inh 62 | PfGluPho conf inactive
Cc1nn(C)c(C(=O)N/N=C/c2cccc3ccccc23)c1Cl	PfGluPho inh 76 | PfGluPho conf inactive
O=C(/C=C/c1ccccc1)Nn1cnc2ccccc2c1=O	none
CCn1c(SCC(=O)Nc2ccc3c(c2)OCO3)nnc1C(C)C	none
Cc1ccc(-n2c(SCC(=O)Nc3cc(C)on3)nc3c(c2=O)SC(C)C3)cc1 (stereo not given)	PfGluPho inh 83.9 | PfGluPho conf inactive
Fc1ccc(-c2nc3ccc(Cl)cn3c2Cc2ccccc2)cc1	PfGluPho inh 81 (no result: HKDC1 inh, PfM18AAP inh) | PfGluPho conf inactive
C=CCn1c(SCC(=O)Nc2ccc(OC)cc2)nnc1-c1cnccn1	PfGluPho inh 64 | PfGluPho conf inactive
CCOC(=O)c1c(C)[nH]c2cc(Br)c(O)cc12	none
COc1ccccc1NS(=O)(=O)c1cc(NC(=O)C2CCC2)ccc1N1CCCCC1	PfGluPho inh 60 | PfGluPho conf inactive
c1cncc(-c2nn3c(Cn4cnc5ccccc54)nnc3s2)c1	PfGluPho inh 65 | PfGluPho conf inactive
CC(C)c1ccc(CCNC(=O)CCNS(=O)(=O)c2ccc(Br)cc2)cc1	none (no result: PfM18AAP inh)
O=C1SC(SC(=Nc2ccccc2)Nc2ccccc2)C(=O)N1c1ccccc1 (stereo not given)	PfGluPho inh 60 | PfGluPho conf inactive
Nc1ccc(C(=O)OCc2nc3cc4ccccc4cc3[nH]2)cc1	PfGluPho inh 63 | PfGluPho conf inactive
O=S(=O)(Nc1cccc2ccccc12)c1cccs1	none
CN(C)c1cccc2c1c(NC(=O)c1ccc(Cl)cc1)nn2C	PfGluPho inh 103 | PfGluPho conf 73 | Diaph ctr 10uM inactive | Diaph ctr 30uM 52
O=C(Nc1nc2cc3c(cc2s1)OCCO3)c1cccs1	none (not shown: Neddylation inh)
Fc1ccc(-c2csc(-c3cccnc3)n2)cc1F	none
O=S(=O)(c1ccccc1)c1nc(-c2cccc(Cl)c2)oc1N1CCOCC1	none
O=C(c1cnc2nc3ccccc3n2c1)c1cc(F)ccc1O	none
CCCCOc1ccc(N(CC(=O)NC2CCCCC2)C(=O)CCC(=O)Nc2ccccn2)cc1	none
